≈ marks a conversion by molar mass, not a printed value.
Tests used:
[1] = system: Liver microsome; assay: Intrinsic clearance in rat liver microsome at 1 uM preincubated for 5 mins by LC-MS analysis; assay type: ADME; details: microsomes
[2] = Drug metabolism in human liver microsome at 10 uM after 30 mins by LC-MS analysis; assay type: ADME; details: liver microsomes, read-out: Drug metabolism
[3] = Drug metabolism in mouse liver microsome at 10 uM after 30 mins by LC-MS analysis; assay type: ADME; details: liver microsomes, read-out: Drug metabolism
[4] = cells; assay type: cell-based; details: Homo sapiens, 7dF3
[5] = Apparent permeability in human Caco2 cells after 2 hrs by LC-MS/MS analysis; assay type: ADME, cell-based, Caco-2
[6] = Clearance in NMRI mouse at 0.2 mg/kg, iv; assay type: ADME, organism-based; set-up: dose 0.2 mg/kg, route intravenous; details: in vivo
Outline: (§1)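 Female NMRI mice (n = 5) given a single iv bolus (0.2 mg/kg per compound) or oral gavage (0.5 mg/kg per compound) as a cassette, in DMSO/PEG 200/water. Serial retro-orbital blood was drawn under isoflurane from 3 animals per route at 0.1 (iv), 0.25 (po), 0.5, 1, 2, 4 and 6 h. Plasma was quantified by LC–MS/MS.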

[7] = Volume of distribution at steady state in NMRI mouse at 0.2 mg/kg, iv; assay type: ADME, organism-based; set-up: dose 0.2 mg/kg, route intravenous; details: in vivo, read-out: Vdss; outline: as §1
[8] = Tmax in NMRI mouse at 0.2 mg/kg, iv; assay type: ADME, organism-based; set-up: dose 0.2 mg/kg, route intravenous; details: in vivo; outline: as §1
[9] = AUC in NMRI mouse at 0.2 mg/kg, iv; assay type: ADME, organism-based; set-up: dose 0.2 mg/kg, route intravenous; details: plasma; outline: as §1
[10] = Half life in NMRI mouse at 0.2 mg/kg, iv; assay type: ADME, organism-based; set-up: dose 0.2 mg/kg, route intravenous; details: in vivo; outline: as §1
[11] = Tmax in NMRI mouse at 0.5 mg/kg, po; assay type: ADME, organism-based; set-up: dose 0.5 mg/kg, route oral; details: in vivo; outline: as §1
[12] = AUC in NMRI mouse at 0.5 mg/kg, po; assay type: ADME, organism-based; set-up: dose 0.5 mg/kg, route oral; details: plasma; outline: as §1
[13] = Oral bioavailability in NMRI mouse at 0.5 mg/kg; assay type: ADME, organism-based; details: in vivo
[14] = target: T1, Poly [ADP-ribose] polymerase tankyrase-1 (Homo sapiens, UniProt O95271); assay: Inhibition of GST-tagged TNKS1 (1023 to 1327 aa) (unknown origin) after 90 mins by HTRF assay
T1 sequence (O95271 whole entry): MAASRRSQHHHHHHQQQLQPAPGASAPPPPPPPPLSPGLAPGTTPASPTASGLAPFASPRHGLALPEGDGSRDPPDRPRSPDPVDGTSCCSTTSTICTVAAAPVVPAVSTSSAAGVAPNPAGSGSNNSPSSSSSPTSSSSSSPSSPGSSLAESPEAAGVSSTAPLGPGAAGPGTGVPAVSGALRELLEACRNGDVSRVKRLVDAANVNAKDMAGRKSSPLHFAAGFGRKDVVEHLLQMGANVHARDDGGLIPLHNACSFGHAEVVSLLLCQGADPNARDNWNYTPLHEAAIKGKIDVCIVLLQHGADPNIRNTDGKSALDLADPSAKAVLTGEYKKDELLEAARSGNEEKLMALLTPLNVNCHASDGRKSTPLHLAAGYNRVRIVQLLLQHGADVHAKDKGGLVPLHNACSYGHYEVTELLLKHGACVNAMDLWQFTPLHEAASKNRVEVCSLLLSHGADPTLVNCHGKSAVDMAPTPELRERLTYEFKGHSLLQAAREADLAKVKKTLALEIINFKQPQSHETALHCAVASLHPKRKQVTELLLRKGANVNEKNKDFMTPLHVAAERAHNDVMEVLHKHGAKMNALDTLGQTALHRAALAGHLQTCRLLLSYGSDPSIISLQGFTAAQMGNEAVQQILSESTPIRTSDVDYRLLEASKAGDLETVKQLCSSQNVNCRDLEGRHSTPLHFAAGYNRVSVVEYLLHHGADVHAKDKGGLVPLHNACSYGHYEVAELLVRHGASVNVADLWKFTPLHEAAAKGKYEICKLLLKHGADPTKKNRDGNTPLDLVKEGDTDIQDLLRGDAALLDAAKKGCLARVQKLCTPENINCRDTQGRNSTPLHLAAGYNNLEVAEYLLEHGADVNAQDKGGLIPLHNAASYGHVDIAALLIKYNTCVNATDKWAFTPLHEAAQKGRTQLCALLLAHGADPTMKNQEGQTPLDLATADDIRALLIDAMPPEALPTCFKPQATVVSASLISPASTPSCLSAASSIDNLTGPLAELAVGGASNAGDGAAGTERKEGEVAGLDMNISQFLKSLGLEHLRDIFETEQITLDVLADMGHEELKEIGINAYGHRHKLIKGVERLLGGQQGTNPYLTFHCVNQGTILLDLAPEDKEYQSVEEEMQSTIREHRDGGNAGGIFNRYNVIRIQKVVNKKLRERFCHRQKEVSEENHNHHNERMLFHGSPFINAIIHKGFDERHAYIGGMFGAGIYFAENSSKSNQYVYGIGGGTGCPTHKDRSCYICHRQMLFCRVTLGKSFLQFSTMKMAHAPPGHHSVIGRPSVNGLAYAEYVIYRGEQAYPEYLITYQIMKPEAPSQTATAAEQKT

[15] = target: T2, Poly [ADP-ribose] polymerase tankyrase-2 (Homo sapiens, UniProt Q9H2K2); assay: Inhibition of GST-tagged TNKS2 (873 to 1166 aa) (unknown origin) after 90 mins by HTRF assay
T2 sequence (Q9H2K2 whole entry): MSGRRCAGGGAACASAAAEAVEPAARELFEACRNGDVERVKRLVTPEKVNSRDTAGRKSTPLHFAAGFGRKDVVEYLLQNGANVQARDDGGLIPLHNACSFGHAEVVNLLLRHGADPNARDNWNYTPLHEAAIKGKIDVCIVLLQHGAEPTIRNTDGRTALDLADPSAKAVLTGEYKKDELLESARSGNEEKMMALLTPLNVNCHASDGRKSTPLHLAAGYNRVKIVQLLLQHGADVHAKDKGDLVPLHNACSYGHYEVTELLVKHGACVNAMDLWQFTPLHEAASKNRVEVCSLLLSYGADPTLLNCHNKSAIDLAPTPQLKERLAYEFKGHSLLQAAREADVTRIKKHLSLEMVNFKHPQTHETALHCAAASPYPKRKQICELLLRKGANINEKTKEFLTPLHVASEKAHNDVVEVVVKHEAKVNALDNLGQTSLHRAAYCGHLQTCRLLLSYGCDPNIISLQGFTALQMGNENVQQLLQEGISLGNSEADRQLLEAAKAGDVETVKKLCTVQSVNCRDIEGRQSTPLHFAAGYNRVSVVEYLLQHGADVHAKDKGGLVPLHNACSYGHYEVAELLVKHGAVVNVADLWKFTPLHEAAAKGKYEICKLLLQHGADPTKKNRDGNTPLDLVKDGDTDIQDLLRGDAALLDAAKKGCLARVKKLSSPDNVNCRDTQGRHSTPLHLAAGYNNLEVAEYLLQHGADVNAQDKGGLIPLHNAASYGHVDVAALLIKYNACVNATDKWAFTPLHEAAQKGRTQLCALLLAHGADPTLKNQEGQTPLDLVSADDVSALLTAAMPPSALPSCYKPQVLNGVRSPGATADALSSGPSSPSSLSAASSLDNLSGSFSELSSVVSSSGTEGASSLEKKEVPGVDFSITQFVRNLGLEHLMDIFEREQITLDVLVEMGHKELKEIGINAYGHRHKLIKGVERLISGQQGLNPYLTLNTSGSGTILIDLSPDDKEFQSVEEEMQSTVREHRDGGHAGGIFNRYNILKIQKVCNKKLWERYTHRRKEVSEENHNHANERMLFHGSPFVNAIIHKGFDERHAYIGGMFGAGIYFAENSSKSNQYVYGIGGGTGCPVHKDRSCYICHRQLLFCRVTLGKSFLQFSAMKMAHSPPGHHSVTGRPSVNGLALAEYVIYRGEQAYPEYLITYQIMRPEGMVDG

[16] = Kinetic solubility of the compound in phosphate buffer at pH 7.4; assay type: physicochemical
[17] = Thermodynamic aqueous solubility of the compound in phosphate buffer at pH 7.4; assay type: physicochemical
Outline: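 Kinetic and thermodynamic aqueous solubilities were measured in phosphate buffer at pH 7.4.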

[18] = target: Cytochrome P450 2C9 (Homo sapiens, UniProt P11712); assay: Inhibition of CYP2C9 (unknown origin); assay type: ADME
[19] = target: Cytochrome P450 3A4 (Homo sapiens, UniProt P08684); assay: Inhibition of CYP3A4 (unknown origin); assay type: ADME
[20] = Aqueous solubility of the compound; assay type: physicochemical; details: buffer
[21] = Inhibition of WNT signaling in human T-Rex HEK293 Tet-O cells harboring constitutively active deltaN-LRP6 after 4 days by luciferase reporter assay; assay type: cell-based; details: HEK293, 96 h
Outline: (§2)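 HEK293 T-Rex Tet-O cells stably carrying TCF-firefly luciferase-IRES-GFP reporter plus Tet-inducible cDNA (ΔN-LRP6, Dvl2, Axin-GID, ΔN-β-catenin or VP16-TCF4) introduced by FLP-FRT recombination; seeded from frozen at 40 000/well; day 3 compound added, eight concentrations 30 μM to 14 nM (final), with doxycycline hyclate; day 4 cells lysed, firefly luciferase luminescence read.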

[22] = Inhibition of WNT signaling in human T-Rex HEK293 Tet-O cells harboring Dvl2 after 4 days by luciferase reporter assay; assay type: cell-based; details: HEK293, 96 h; outline: as §2
[23] = Inhibition of WNT signaling in human T-Rex HEK293 Tet-O cells harboring dominant negative form of Axin GSK3beta-interacting domain after 4 days by luciferase reporter assay; assay type: cell-based; details: HEK293, 96 h; outline: as §2
[24] = Inhibition of WNT signaling in human T-Rex HEK293 Tet-O cells harboring degradation resistant form of beta-catenin after 4 days by luciferase reporter assay; assay type: cell-based; details: HEK293, 96 h; outline: as §2
[25] = Inhibition of WNT signaling in human T-Rex HEK293 Tet-O cells harboring constitutively active VP16-TCF in absence of beta-catenin after 4 days by luciferase reporter assay; assay type: cell-based; details: HEK293, 96 h; outline: as §2

Chain of Cytochrome P450 2C9 (P11712 whole entry): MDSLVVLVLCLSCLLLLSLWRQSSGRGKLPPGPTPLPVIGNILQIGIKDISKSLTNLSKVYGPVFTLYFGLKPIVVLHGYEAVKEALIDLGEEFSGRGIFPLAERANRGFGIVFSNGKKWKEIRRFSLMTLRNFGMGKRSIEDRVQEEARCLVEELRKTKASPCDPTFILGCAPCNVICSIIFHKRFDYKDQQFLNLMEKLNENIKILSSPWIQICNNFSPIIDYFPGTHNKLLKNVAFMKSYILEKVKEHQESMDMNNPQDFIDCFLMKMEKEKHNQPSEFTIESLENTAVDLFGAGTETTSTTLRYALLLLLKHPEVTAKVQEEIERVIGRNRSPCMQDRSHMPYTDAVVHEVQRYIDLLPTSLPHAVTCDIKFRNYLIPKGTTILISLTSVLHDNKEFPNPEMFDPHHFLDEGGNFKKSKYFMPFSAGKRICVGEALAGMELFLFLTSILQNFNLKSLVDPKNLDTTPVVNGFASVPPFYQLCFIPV
Chain of Cytochrome P450 3A4 (P08684 whole entry): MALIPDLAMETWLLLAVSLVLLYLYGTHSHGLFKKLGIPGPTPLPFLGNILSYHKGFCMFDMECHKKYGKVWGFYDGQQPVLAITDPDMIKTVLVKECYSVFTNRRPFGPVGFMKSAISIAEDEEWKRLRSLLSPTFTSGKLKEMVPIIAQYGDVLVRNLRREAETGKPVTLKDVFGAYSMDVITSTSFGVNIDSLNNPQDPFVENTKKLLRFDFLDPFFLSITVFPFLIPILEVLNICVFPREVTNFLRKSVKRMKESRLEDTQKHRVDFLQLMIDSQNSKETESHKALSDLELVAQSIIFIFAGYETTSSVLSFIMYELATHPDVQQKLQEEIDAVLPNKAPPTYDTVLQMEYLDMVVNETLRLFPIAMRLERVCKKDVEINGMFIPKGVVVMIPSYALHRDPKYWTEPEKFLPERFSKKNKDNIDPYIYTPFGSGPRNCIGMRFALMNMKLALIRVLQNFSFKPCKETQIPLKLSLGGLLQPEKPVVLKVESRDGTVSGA

CLint [1]	metabolised at 0.5 h, 10 µM [2]	metabolised at 0.5 h, 10 µM [3]	IC50 [4]	Structure (SMILES)	other results
111 µL/min/mg	–	–	–	O=C1NCCC12CCN(c1c(Cl)cncc1-c1ccc(C3CCOCC3)cc1)CC2	–
124 µL/min/mg	–	–	–	Cn1cc(-c2ccc(-c3cncc(Cl)c3N3CCC4(CCNC4=O)C3)cc2)cn1 (single isomer, unassigned; enantiomer 2)	–
–	24%	25%	6 nM	O=C1CC2(CCN(c3c(Cl)cncc3-c3ccc(N4CCOCC4)cc3)CC2)C(=O)N1	solubility [20]: 3 µg/mL (≈ 6.8 µM)
66 µL/min/mg	–	–	–	Cn1ncc2cc(-c3cncc(Cl)c3N3CCC4(CCNC4=O)CC3)ccc21	–
99 µL/min/mg	–	–	–	O=C1NCCC12CCN(c1c(Cl)cncc1-c1ccc(-c3ccncc3)cc1)CC2	–
–	–	–	–	O=C1NCCC12CCN(c1c(Cl)cncc1-c1ccc3cnccc3c1)CC2	Papp at 2 h ([5]; Caco-2): 24 ×10⁻⁶ cm/s
225 µL/min/mg	–	–	–	O=C1NCCC12CCN(c1c(Cl)cncc1-c1ccc(N3CCCCC3)cc1)CC2	–
97 µL/min/mg	–	–	–	Cn1ccc(-c2ccc(-c3cncc(Cl)c3N3CCC4(CCNC4=O)CC3)cc2)n1	–
298 µL/min/mg	–	–	–	Cn1cc(-c2ccc(-c3cncc(Cl)c3N3CCC4(CCNC4=O)C3)cc2)cn1 (stereo in doubt; 79)	–
10 µL/min/mg	–	–	–	CN1CCN(c2ccc(-c3cncc(Cl)c3N3CCC4(CCNC4=O)CC3)cc2)CC1	–
–	6%	37%	1100 nM	NC(=O)C1CCN(c2c(Cl)cncc2-c2cccnc2)CC1	–
–	6%	88%	1700 nM	NC(=O)C1CCN(c2c(Cl)cncc2-c2cn[nH]c2)CC1	–
213 µL/min/mg	–	–	–	Cn1cc(-c2ccc(-c3cncc(Cl)c3N3CCC4(CCNC4=O)C3)cc2)cn1 (racemic)	–
–	30%	84%	37 nM	COc1ccc(-c2cncc(Cl)c2N2CCC(C(N)=O)CC2)cc1	IC50 [21]: 20 nM; IC50 [22]: 20 nM; IC50 [23]: 24 nM; IC50 [24]: 70 nM; IC50 [25]: 230 nM

Structure (SMILES)	CLint [1]	metabolised at 0.5 h, 10 µM [2]	metabolised at 0.5 h, 10 µM [3]	IC50 [4]	other results
O=C1NCCC12CCN(c1c(Cl)cncc1-c1ccc(N3CCOCC3)cc1)CC2	–	20%	29%	30 nM	Papp ([5]; caco-2, 2 h): 37 ×10⁻⁶ cm/s; clearance [6]: 65 mL/min/kg; Vd [7]: 1.44 L/kg; Tmax [8]: 6 min; AUC [9]: 50.8 ng·h/mL; half-life [10]: 18.6 min; Tmax [11]: 15 min; AUC [12]: 7.4 ng·h/mL; bioavailability [13]: 6%; IC50 [14]: 19000 nM; IC50 [15]: 16000 nM; Kinetic_solubility [16]: 164 µM; Therm_solubility [17]: 17 µg/mL; IC50 [18]: 2900 nM; IC50 [19]: 2100 nM
O=C1NCCC12CCN(c1c(Cl)cncc1-c1ccc(-c3cnoc3)cc1)CC2	136 µL/min/mg	–	–	–	–

— ChEMBL document CHEMBL3407438, “Discovery of potent, orally bioavailable, small-molecule inhibitors of WNT signaling from a cell-based pathway screen” (J Med Chem, 2015)
